# Assay results: ChEMBL document CHEMBL1154183, “Structure-based optimization of potent and selective inhibitors of the tyrosine kinase erythropoietin producing human hepatocellular carcinoma receptor B4 (EphB4)” (J Med Chem, 2009)
# pIC50: −log10 of the molar value.
# Tests used:
# [1] = target: Tyrosine-protein kinase SYK (Homo sapiens) (UniProt P43405); test: Inhibition of SYK assessed as remaining enzyme activity at 3 uM relative to DMSO
# [2] = target: Tyrosine-protein kinase CSK (Homo sapiens) (UniProt P41240); test: Inhibition of CSK assessed as remaining enzyme activity at 3 uM relative to DMSO
# Method in brief: (§1)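 Dundee kinase panel, radiometric: [γ-33P]ATP (800 cpm/pmol) at 5, 20 or 50 μM, at or below each kinase's ATP Km; 10 mM magnesium acetate; robotic, room temperature, 30 min. Reactions started with MgATP, stopped with orthophosphoric acid, spotted onto P81 filters. Inhibitor tested at a single concentration; mean % activity of duplicates relative to DMSO control.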
# [3] = target: Serine/threonine-protein kinase PAK 6 (Homo sapiens) (UniProt Q9NQU5); test: Inhibition of PAK6 assessed as remaining enzyme activity at 3 uM relative to DMSO
# Method in brief: (§2)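 Radiometric kinase assay run robotically at room temperature for 30 min. Contained 10 mM magnesium acetate and [γ-33P]ATP (800 cpm/pmol) at 5, 20 or 50 μM, chosen per kinase to be at or below its ATP Km. Reactions were started with MgATP, stopped with orthophosphoric acid and spotted onto P81 filters. Result is mean % activity of duplicates at one inhibitor concentration versus DMSO control.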
# [4] = target: Dual specificity tyrosine-phosphorylation-regulated kinase 3 (Homo sapiens) (UniProt O43781); test: Inhibition of DYRK3 assessed as remaining enzyme activity at 3 uM relative to DMSO; method in brief: as §1
# [5] = target: Inhibitor of nuclear factor kappa-B kinase subunit beta (Homo sapiens) (UniProt O14920); test: Inhibition of IKK-beta assessed as remaining enzyme activity at 3 uM relative to DMSO; method in brief: as §1
# [6] = target: Mitogen-activated protein kinase 11 (Homo sapiens) (UniProt Q15759); test: Inhibition of p38beta assessed as remaining enzyme activity at 3 uM relative to DMSO
# [7] = target: Dual specificity protein kinase TTK (Homo sapiens) (UniProt P33981); test: Inhibition of TTK assessed as remaining enzyme activity at 3 uM relative to DMSO
# [8] = target: Protein kinase C zeta type (Homo sapiens) (UniProt Q05513); test: Inhibition of PKCzeta assessed as remaining enzyme activity at 3 uM relative to DMSO
# [9] = target: Serine/threonine-protein kinase pim-1 (Homo sapiens) (UniProt P11309); test: Inhibition of PIM1 assessed as remaining enzyme activity at 3 uM relative to DMSO; method in brief: as §2
# [10] = target: RAC-beta serine/threonine-protein kinase (Homo sapiens) (UniProt P31751); test: Inhibition of PKBbeta assessed as remaining enzyme activity at 3 uM relative to DMSO; method in brief: as §2
# [11] = target: Serine/threonine-protein kinase Nek6 (Homo sapiens) (UniProt Q9HC98); test: Inhibition of NEK6 assessed as remaining enzyme activity at 3 uM relative to DMSO; method in brief: as §2
# [12] = target: Serine/threonine-protein kinase PAK 5 (Homo sapiens) (UniProt Q9P286); test: Inhibition of PAK5 assessed as remaining enzyme activity at 3 uM relative to DMSO; method in brief: as §2
# [13] = target: Proto-oncogene tyrosine-protein kinase Src (Homo sapiens) (UniProt P12931); test: Inhibition of Src assessed as remaining enzyme activity at 3 uM relative to DMSO
# [14] = target: Ribosomal protein S6 kinase alpha-1 (Homo sapiens) (UniProt Q15418); test: Inhibition of RSK1 assessed as remaining enzyme activity at 3 uM relative to DMSO
# [15] = target: Protein kinase C alpha type (Homo sapiens) (UniProt P17252); test: Inhibition of PKCalpha assessed as remaining enzyme activity at 3 uM relative to DMSO
# [16] = target: Serine/threonine-protein kinase PAK 4 (Homo sapiens) (UniProt O96013); test: Inhibition of PAK4 assessed as remaining enzyme activity at 1 uM relative to DMSO; method in brief: as §2
# [17] = target: Serine/threonine-protein kinase pim-1 (Homo sapiens) (UniProt P11309); test: Inhibition of PIM1 assessed as remaining enzyme activity at 1 uM relative to DMSO; method in brief: as §2
# [18] = target: Mitogen-activated protein kinase 8 (Homo sapiens) (UniProt P45983); test: Inhibition of JNK1 assessed as remaining enzyme activity at 1 uM relative to DMSO
# Method in brief: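 Radiometric kinase assay run robotically at room temperature for 30 min, linear in time and enzyme. Conditions: 10 mM magnesium acetate, [γ-33P]ATP (800 cpm/pmol) at 5, 20 or 50 μM per kinase, at or below its ATP Km. Started with MgATP and stopped with orthophosphoric acid, then spotted on P81 filters. Reported as mean % activity of duplicates versus DMSO controls.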
# [19] = target: Epidermal growth factor receptor (Homo sapiens) (UniProt P00533); test: Binding affinity to EGFR assessed as percentage of kinase remaining bound to the bead at 1 uM by T7 phage display based binding assay
# Method in brief: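 Kinases expressed as T7 phage fusions (full-length for small kinases, catalytic domain for large). Phage mixed with an immobilized known kinase inhibitor on streptavidin magnetic beads plus test compound at a single 1 μM concentration. Ligand displacement from the ATP site was read by quantitative PCR as % kinase/phage still bead-bound versus DMSO control. Human kinases.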
# [20] = target: Serine/threonine-protein kinase Nek11 (Homo sapiens) (UniProt Q8NG66); test: Binding affinity to NEK11 assessed as percentage of kinase remaining bound to the bead at 1 uM by T7 phage display based binding assay
# Method in brief: (§3)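 Competition binding assay run by a contract lab. Each kinase was expressed as a fusion to T7 phage, full-length for small kinases and catalytic domain for large ones. Phage were mixed with an immobilized known kinase inhibitor on streptavidin magnetic beads and with test compound at a single 1 μM. Kinase/phage still bound to the beads was quantified by qPCR and expressed as % of DMSO control.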
# [21] = target: Fibroblast growth factor receptor 2 (Homo sapiens) (UniProt P21802); test: Binding affinity to FGFR2 assessed as percentage of kinase remaining bound to the bead at 1 uM by T7 phage display based binding assay; method in brief: as §3
# Ephrin type-B receptor 3 = Ephrin type-B receptor 3 (Homo sapiens, UniProt P54753); test: Inhibition of EphB3 by [gamma33-P]ATP based assay
# Method in brief: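 Radiometric [γ-33P]ATP kinase assay against Eph kinases, following a protocol similar to the Mg-acetate/MgATP filter-binding method.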
# [22] = target: Tyrosine-protein kinase Lck (Homo sapiens) (UniProt P06239); test: Inhibition of Lck assessed as remaining enzyme activity at 1 uM relative to DMSO; method in brief: as §2
# [23] = target: Serine/threonine-protein kinase 26 (Homo sapiens) (UniProt Q9P289); test: Inhibition of MST4 assessed as remaining enzyme activity at 1 uM relative to DMSO; method in brief: as §2
# [24] = target: Tyrosine-protein kinase Tec (Homo sapiens) (UniProt P42680); test: Binding affinity to TEC assessed as percentage of kinase remaining bound to the bead at 1 uM by T7 phage display based binding assay; method in brief: as §3
# [25] = target: Tyrosine-protein kinase SYK (Homo sapiens) (UniProt P43405); test: Inhibition of SYK assessed as remaining enzyme activity at 1 uM relative to DMSO
# [26] = target: Receptor tyrosine-protein kinase erbB-2 (Homo sapiens) (UniProt P04626); test: Binding affinity to ERBB2 assessed as percentage of kinase remaining bound to the bead at 1 uM by T7 phage display based binding assay; method in brief: as §3
# Sequence of Serine/threonine-protein kinase pim-1 (Homo sapiens) (P11309 whole entry, looked up): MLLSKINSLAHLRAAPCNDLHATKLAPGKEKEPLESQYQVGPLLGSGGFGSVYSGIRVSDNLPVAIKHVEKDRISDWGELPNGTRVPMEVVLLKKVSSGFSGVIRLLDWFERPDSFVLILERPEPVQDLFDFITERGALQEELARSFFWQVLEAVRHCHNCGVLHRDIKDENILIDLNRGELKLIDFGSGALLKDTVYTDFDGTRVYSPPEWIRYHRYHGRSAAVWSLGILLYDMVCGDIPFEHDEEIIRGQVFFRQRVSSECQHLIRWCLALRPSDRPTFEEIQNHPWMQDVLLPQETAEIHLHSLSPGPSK
# Sequence of Tyrosine-protein kinase CSK (Homo sapiens) (P41240 2-450 limits assumed): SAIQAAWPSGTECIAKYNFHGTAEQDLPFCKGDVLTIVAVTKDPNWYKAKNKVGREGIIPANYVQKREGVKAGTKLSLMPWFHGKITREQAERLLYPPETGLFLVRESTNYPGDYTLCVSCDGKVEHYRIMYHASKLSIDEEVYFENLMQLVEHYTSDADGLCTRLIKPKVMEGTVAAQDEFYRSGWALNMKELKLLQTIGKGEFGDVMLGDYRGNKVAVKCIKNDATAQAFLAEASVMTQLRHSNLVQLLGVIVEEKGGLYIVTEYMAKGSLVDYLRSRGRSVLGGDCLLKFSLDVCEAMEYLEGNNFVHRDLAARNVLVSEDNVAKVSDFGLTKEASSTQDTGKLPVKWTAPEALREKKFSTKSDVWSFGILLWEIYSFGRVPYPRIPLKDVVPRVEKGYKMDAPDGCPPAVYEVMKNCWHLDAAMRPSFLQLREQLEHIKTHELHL
# Sequence of Tyrosine-protein kinase Tec (Homo sapiens) (P42680 whole entry): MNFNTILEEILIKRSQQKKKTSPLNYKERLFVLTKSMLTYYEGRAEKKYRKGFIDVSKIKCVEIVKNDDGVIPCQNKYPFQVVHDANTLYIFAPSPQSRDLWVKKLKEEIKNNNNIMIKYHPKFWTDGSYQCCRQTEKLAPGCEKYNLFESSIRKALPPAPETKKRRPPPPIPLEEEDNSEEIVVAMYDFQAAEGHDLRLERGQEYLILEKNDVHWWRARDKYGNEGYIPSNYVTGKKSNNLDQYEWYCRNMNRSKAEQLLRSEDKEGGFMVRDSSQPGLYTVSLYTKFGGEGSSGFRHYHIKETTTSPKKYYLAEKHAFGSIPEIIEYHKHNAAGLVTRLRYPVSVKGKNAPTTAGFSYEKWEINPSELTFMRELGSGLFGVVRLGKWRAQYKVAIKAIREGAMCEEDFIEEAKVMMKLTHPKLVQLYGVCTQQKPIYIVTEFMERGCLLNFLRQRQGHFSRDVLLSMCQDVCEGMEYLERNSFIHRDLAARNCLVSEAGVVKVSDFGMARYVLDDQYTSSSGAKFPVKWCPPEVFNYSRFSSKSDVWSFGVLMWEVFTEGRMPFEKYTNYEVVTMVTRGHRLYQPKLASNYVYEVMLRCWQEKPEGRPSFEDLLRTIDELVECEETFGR
# Sequence of Serine/threonine-protein kinase Nek11 (Homo sapiens) (Q8NG66 whole entry, the tested form may be a part): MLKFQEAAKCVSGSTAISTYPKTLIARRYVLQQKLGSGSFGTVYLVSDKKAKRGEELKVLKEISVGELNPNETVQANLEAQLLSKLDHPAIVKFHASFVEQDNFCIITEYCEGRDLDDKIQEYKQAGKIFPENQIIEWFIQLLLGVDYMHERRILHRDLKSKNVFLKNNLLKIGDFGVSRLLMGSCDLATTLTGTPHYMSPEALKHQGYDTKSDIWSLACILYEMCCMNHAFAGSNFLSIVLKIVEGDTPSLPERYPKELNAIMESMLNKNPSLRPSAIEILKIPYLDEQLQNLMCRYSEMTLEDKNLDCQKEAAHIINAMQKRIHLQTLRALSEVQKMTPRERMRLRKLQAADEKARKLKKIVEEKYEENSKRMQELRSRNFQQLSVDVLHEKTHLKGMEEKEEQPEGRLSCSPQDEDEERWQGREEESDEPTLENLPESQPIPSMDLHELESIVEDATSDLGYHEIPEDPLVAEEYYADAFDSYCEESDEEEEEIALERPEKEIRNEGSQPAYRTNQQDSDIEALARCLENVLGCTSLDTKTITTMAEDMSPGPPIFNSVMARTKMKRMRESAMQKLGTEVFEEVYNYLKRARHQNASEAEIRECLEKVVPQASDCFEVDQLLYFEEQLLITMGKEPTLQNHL
# Sequence of Dual specificity protein kinase TTK (Homo sapiens) (P33981 whole entry): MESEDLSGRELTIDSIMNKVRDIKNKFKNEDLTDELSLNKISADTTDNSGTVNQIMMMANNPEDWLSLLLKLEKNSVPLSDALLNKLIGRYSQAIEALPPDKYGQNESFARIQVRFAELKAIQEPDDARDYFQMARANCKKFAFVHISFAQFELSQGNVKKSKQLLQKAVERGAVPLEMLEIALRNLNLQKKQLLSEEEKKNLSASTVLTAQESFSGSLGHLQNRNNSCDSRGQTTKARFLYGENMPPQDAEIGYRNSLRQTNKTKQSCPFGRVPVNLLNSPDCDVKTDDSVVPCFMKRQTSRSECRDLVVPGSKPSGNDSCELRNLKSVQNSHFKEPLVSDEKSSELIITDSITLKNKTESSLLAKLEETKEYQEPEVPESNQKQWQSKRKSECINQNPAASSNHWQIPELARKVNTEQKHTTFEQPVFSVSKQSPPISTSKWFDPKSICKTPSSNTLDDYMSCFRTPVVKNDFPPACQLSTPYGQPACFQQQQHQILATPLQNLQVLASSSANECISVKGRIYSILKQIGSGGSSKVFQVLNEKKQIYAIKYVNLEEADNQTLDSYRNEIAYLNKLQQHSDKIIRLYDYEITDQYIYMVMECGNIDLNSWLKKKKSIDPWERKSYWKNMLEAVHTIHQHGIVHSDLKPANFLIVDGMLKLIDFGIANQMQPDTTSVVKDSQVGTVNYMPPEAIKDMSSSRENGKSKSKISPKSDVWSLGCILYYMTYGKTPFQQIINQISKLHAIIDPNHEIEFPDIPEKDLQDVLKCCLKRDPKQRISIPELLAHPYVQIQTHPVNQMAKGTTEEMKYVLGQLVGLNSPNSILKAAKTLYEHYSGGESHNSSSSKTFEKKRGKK
# Sequence of Proto-oncogene tyrosine-protein kinase Src (Homo sapiens) (P12931 2-536 limits assumed): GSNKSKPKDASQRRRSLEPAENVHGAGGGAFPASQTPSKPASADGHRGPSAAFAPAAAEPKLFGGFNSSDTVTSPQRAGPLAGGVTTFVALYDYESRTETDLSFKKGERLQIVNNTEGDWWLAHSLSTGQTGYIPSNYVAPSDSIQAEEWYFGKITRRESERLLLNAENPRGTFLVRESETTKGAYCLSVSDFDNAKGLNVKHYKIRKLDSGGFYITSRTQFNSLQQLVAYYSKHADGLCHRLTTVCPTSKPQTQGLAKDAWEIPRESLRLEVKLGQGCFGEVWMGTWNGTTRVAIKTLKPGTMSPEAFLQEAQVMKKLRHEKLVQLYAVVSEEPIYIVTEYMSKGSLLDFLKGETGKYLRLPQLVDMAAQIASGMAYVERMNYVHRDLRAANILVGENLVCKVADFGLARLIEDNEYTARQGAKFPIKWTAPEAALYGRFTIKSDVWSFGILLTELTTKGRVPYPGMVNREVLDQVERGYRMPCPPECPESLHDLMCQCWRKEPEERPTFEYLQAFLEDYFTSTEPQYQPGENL
# Sequence of Serine/threonine-protein kinase PAK 5 (Homo sapiens) (Q9P286 whole entry, looked up): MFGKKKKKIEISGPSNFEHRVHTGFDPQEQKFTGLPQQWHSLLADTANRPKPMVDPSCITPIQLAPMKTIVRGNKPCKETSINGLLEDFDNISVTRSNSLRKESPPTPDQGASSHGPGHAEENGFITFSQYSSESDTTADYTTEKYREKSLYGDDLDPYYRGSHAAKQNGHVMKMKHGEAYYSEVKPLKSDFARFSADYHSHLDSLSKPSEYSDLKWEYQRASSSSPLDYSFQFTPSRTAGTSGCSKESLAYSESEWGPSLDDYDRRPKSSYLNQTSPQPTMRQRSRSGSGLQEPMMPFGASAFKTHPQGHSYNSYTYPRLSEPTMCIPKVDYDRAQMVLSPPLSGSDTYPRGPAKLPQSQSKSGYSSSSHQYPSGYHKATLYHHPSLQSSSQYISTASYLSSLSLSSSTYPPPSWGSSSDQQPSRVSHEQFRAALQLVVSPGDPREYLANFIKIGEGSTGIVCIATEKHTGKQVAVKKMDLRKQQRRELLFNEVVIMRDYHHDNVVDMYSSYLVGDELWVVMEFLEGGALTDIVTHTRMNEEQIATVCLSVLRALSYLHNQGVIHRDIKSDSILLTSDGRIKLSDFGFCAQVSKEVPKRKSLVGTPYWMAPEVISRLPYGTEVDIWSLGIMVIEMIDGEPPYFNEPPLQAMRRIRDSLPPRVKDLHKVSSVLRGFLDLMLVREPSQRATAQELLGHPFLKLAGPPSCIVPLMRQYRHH
smiles,measurement,setting,value
COc1ccccc1-n1c(-c2ccccc2C)cn2c3c(=O)[nH]c(=O)n(C)c3nc12,Activity,[1],94%
same,Activity,[2],72%
same,Activity,[3],90%
same,Activity,[4],103%
same,Activity,[5],92%
same,Activity,[6],93%
same,Activity,[7],99%
same,Activity,[8],98%
same,Activity,[9],96%
same,Activity,[10],104%
same,Activity,[11],103%
same,Activity,[12],94%
same,Activity,[13],12%
same,Activity,[14],83%
same,Activity,[15],97%
COc1ccccc1-n1c(-c2cc(O)ccc2C)cn2c3c(=O)[nH]c(=O)n(C)c3nc12,Activity,[16],102%
same,Activity,[17],88%
same,Activity,[18],96%
same,Activity,[19],8.6%
same,Activity,[20],67%
same,Activity,[21],94%
same,pIC50,Ephrin type-B receptor 3,7.82
same,Activity,[22],0%
same,Activity,[23],78%
same,Activity,[24],100%
same,Activity,[25],94%
same,Activity,[26],27%
